Activity calls are given as the source filed them. The calls are words filed in the database; no cut-off is given here.
How the values were obtained:
Assay type in all cases: functional
Rattus norvegicus [1] = species: Rattus norvegicus; test: Irreversible inhibition against Norepinephrine (NE)-induced response in rat vas deferens with benextramine (BHC) as standard at a concentration of 10e-4 M
In short: (§1)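 Rat vas deferens tissues were held at 32 °C under 95% O2/5% CO2 at 0.50 g loading tension, with contractions recorded by force transducer. After 1 h equilibration and a medium change, antagonist was incubated for 30 min, then drained and washed out for 30 min. Cumulative NE concentration-response curves followed. The fall in maximal response, as percent of control, is reported as mean ± SEM of five experiments.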

Rattus norvegicus [2] = species: Rattus norvegicus; test: Irreversible inhibition against Norepinephrine (NE)-induced response in rat vas deferens with benextramine (BHC) as standard at a concentration of 2 x 10e-5 M; Inactive; in short: as §1
[3] = biological target: Adrenergic receptor alpha (Rattus norvegicus) (UniProt P15823+P23944+P43140+P22086+P19328+P22909); test: Irreversible inhibition against Norepinephrine (NE)-induced response in rat vas deferens with benextramine (BHC) as standard at a concentration of 2 x 10e-5 M; in short: as §1
Rattus norvegicus [4] = species: Rattus norvegicus; test: Irreversible inhibition against Norepinephrine (NE)-induced response in rat vas deferens with benextramine (BHC) as standard at a concentration of 6 x 10e-6 M; in short: as §1
Rattus norvegicus [5] = species: Rattus norvegicus; test: Irreversible inhibition against Norepinephrine (NE)-induced response in rat vas deferens with benextramine (BHC) as standard at a concentration of 10e-4 M; Inactive; in short: as §1

| Structure (SMILES) | inhibition [3] [%] | inhibition at 100 µM (Rattus norvegicus [1]) [%] | inhibition (Rattus norvegicus [2]) | also measured |
| --- | --- | --- | --- | --- |
| c1ccc2c(c1)CN(CCCCCCNCCSSCCNCCCCCCN1COc3ccccc3C1)CO2 |  | 34 | inactive |  |
| CN(CCCCCCN1CNc2ccccc2C1)CCSSCCN(C)CCCCCCN1CNc2ccccc2C1 |  | 6 | inactive |  |
| c1ccc(CCNCCCCCCNCCSSCCNCCCCCCNCCc2ccccc2)cc1 |  | 32 | inactive |  |
| CN(CCCCCCN1CCCCC1)CCSSCCN(C)CCCCCCN1CCCCC1 | 34 |  |  |  |
| c1cc2c(cc1COCCCCCCNCCSSCCNCCCCCCOCc1ccc3c(c1)OCO3)OCO2 |  | 45 | inactive |  |
| c1ccc2c(c1)CCN(CCCCCCNCCSSCCNCCCCCCN1CCc3ccccc3C1)C2 |  | 66 | inactive |  |
| c1ccc2c(c1)OC[C@@H](CNCCCCCCNCCSSCCNCCCCCCNC[C@@H]1COc3ccccc3O1)O2 |  | 68 | inactive |  |
| C1CCN(CCSSCCN2CCCCC2)CC1 |  |  | inactive | inhibition (Rattus norvegicus [5]): inactive |
| Nc1ccccc1C(=O)NCCCCCCNCCSSCCNCCCCCCNC(=O)c1ccccc1N |  | 55 | inactive |  |
| CCN(CC)CCSSCCN(CC)CC |  |  | inactive | inhibition (Rattus norvegicus [5]): inactive |
| c1ccc2c(c1)OC[C@H](CNCCCCCCNCCSSCCNCCCCCCNC[C@H]1COc3ccccc3O1)O2 |  | 79 | inactive |  |
| CC(C)(C)NCCSSCCNC(C)(C)C |  |  | inactive | inhibition (Rattus norvegicus [5]): inactive |
| COc1cc(C(O)CNCCCCCCNCCSSCCNCCCCCCNCC(O)c2cc(OC)c(OC)c(OC)c2)cc(OC)c1OC (stereo not given) | 98 |  |  |  |
| c1ccc2c(CNCCCCCCNCCSSCCNCCCCCCNCc3c[nH]c4ccccc34)c[nH]c2c1 |  | 46 | inactive |  |
| COc1ccccc1CNCCCCCCNCCSSCCNCCCCCCNCc1ccccc1OC [BENEXTRAMINE] | 100 |  |  | inhibition at 6 µM (Rattus norvegicus [4]): 35% |
| CN(CCCCCCNCc1ccccc1N)CCSSCCN(C)CCCCCCNCc1ccccc1N |  | 38 | inactive |  |
| c1ccc2c(c1)OCC(CNCCCCCCNCCSSCCNCCCCCCNCC1COc3ccccc3O1)O2 (stereo not given) |  | 53 | inactive |  |

More lines, main results first:

| inhibition [3] [%] | Structure (SMILES) | inhibition at 100 µM (Rattus norvegicus [1]) [%] | inhibition (Rattus norvegicus [2]) | also measured |
| --- | --- | --- | --- | --- |
| 79 | Nc1ccccc1CNCCCCCCNCCSSCCNCCCCCCNCc1ccccc1N |  |  |  |
| 32 | c1ccc(CNCCCCCCOCCSSCCOCCCCCCNCc2ccccc2)cc1 |  |  |  |
| 70 | c1csc(CNCCCCCCNCCSSCCNCCCCCCNCc2cccs2)c1 |  |  |  |
| 43 | OC(CNCCCCCCNCCSSCCNCCCCCCNCC(O)c1ccc2c(c1)OCO2)c1ccc2c(c1)OCO2 (stereo not given) |  |  |  |
| 36 | COc1ccccc1CNCCCCCCOCCSSCCOCCCCCCNCc1ccccc1OC |  |  |  |
| 100 | c1coc(CNCCCCCCNCCSSCCNCCCCCCNCc2ccco2)c1 |  |  | inhibition at 6 µM (Rattus norvegicus [4]): 79% |
| 41 | CN(CCCCCCN1CCCC1)CCSSCCN(C)CCCCCCN1CCCC1 |  |  |  |
| 37 | c1ccc2c(c1)CCN2CCCCCCNCCSSCCNCCCCCCN1CCc2ccccc21 |  |  |  |
| 12 | c1ccc(CNCCSSCCNCc2ccccc2)cc1 | 48 |  |  |
| 57 | NC(CCCCCNCCSSCCNCCCCCC(N)Cc1ccccc1)Cc1ccccc1 (stereo not given) |  |  |  |
| 81 | COc1ccc(C(O)CNCCCCCCNCCSSCCNCCCCCCNCC(O)c2ccc(OC)cc2)cc1 (stereo not given) |  |  |  |
| 44 | O=C(Cc1ccccc1)NCCCCCCNCCSSCCNCCCCCCNC(=O)Cc1ccccc1 |  |  |  |
| 58 | COc1ccccc1COCCCCCCNCCSSCCNCCCCCCOCc1ccccc1OC |  |  |  |
| 89 | c1ccc2c(c1)CN(CCCCCCNCCSSCCNCCCCCCN1CNc3ccccc3C1)CN2 |  |  |  |
| 13 | OC(CNCCCCCCNCCSSCCNCCCCCCNCC(O)c1ccccc1)c1ccccc1 (stereo not given) | 40 |  |  |
| 100 | Cn1ccc(CNCCCCCCNCCSSCCNCCCCCCNCc2ccn(C)c2)c1 |  |  | inhibition at 6 µM (Rattus norvegicus [4]): 54% |
| 91 | COc1cccc(C(O)CNCCCCCCNCCSSCCNCCCCCCNCC(O)c2cccc(OC)c2)c1 (stereo not given) |  |  |  |
| 60 | c1ccc(COCCCCCCNCCSSCCNCCCCCCOCc2ccccc2)cc1 |  |  |  |
| 82 | COc1ccccc1C(O)CNCCCCCCNCCSSCCNCCCCCCNCC(O)c1ccccc1OC (stereo not given) |  |  |  |
| 87 | COc1ccc(C(O)CNCCCCCCNCCSSCCNCCCCCCNCC(O)c2ccc(OC)c(OC)c2)cc1OC (stereo not given) |  |  |  |
| 98 | C(CCCN1CCCC1)CCNCCSSCCNCCCCCCN1CCCC1 |  |  |  |
| 92 | Oc1ccc(C(O)CNCCCCCCNCCSSCCNCCCCCCNCC(O)c2ccc(O)c(O)c2)cc1O (stereo not given) |  |  |  |
| 100 | C(CCCN1CCCCC1)CCNCCSSCCNCCCCCCN1CCCCC1 |  |  | inhibition at 6 µM (Rattus norvegicus [4]): 56% |

Source: ChEMBL document CHEMBL1123930, “Structure-activity relationships among di- and tetramine disulfides related to benextramine” (1987)
